Hits are enriched below; roughly 3.7% of the tested compounds scored in any of these assays.
NPY Y1 blocker – blocks the human neuropeptide Y Y1 receptor. P25929. HEK293-CNG Y1 cells, membrane potential fluorescence; NPY at EC95, then isoproterenol. inhibition, % at 3.6 µM. 1% of 200,000 active. AID 1040;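 active means inhibition above the campaign mean inhibition of all tested compounds plus 3 SD, cut at about 20% in these data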
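Benchmarks – high control isoproterenol alone, low control NPY with isoproterenol · Material – HEK293 Y1/CNG channel cell line · Times – dye 3 h, compound 60 min room temperature, stimulation 45 min · Probe or stimulus – NPY (25 nM), isoproterenol (1 µM), Ro 20-1724 (25 µM) · Evaluation – % inhibition of NPY effect · Signal – fluorescence, membrane potential probe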
NPY-Y2 PAM-ag – human NPY-Y2 potentiation or agonism, primary screen. P49146. cells expressing NPY-Y2, potentiator/agonist read-out. activation, % at 3.6 µM. 0.45% of 220,000 active. AID 1359; in the data active means activation above about 27%;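 further: cells stimulated with NPY near EC25 plus isoproterenol at EC100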
NPY1 pot ag – human NPY-Y1 potentiation or agonism, primary screen; 0.37% of 220,000 active; NPY-Y1 expressing cells, potentiator/agonist activation; activation, % at 3.6 µM; P25929; in the data active means activation above about 33%, passing the limit was not always enough;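 further: cells stimulated with NPY at EC10 then isoproterenol at EC100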
KCC2 mod – KCC2 (human) Cl- transport modulation; AID 1456; B-score of Tl+ flux slope (higher = more flux/activation; lower = inhibition) at 10 µM; KCC2 cells, thallium flux FluoZin-2 fluorescence; 2.2% of 190,000 active;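 active means thallium flux slope and its plate-corrected score both differing from the plate sample mean at a set confidence after two filtering rounds, in either direction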;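 further: slope of fluorescence scaled to starting intensity during 10 to 20 s after thallium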
Target sequence (Q9H2X9 whole entry, looked up): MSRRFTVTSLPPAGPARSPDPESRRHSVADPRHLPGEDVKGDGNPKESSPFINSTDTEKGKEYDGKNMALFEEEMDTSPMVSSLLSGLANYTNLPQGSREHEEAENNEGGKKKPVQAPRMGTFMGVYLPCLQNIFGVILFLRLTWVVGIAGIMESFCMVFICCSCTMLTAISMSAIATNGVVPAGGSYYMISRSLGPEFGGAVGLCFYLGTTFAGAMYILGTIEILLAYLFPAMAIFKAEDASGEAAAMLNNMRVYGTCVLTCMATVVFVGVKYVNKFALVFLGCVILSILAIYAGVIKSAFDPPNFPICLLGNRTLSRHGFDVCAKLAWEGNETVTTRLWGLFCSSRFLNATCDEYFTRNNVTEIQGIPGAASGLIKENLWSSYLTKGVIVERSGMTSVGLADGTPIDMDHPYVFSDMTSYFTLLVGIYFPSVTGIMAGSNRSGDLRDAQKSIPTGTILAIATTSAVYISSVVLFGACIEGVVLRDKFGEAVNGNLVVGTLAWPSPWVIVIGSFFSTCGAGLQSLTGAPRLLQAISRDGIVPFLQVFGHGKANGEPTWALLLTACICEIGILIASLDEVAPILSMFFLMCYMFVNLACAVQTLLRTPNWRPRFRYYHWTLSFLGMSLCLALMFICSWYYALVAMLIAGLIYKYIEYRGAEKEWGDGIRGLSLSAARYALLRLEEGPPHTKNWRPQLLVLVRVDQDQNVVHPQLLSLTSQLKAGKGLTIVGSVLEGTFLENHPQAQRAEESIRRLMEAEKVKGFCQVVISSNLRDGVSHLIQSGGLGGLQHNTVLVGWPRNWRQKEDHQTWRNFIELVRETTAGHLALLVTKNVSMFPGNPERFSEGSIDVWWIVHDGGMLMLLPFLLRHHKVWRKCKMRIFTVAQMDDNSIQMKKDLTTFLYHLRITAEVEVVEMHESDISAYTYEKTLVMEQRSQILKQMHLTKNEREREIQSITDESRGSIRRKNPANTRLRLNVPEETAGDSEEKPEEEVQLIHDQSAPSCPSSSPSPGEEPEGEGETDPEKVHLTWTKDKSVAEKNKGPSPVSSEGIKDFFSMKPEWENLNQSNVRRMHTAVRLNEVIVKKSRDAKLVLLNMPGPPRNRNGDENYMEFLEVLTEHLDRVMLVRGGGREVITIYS
NPY-Y2 antag – NPY-Y2 (human) receptor antagonism; AID 793; NPY-Y2 expressing cells, antagonist mode; 0.99% of 140,000 active; P49146; inhibition, % at 2.7 µM; in the data active means inhibition above about 17%
Furin inh – inhibitors of human furin. P09958. purified furin, fluorogenic substrate cleavage. inhibition, % at 20 µM or 30 µM. 0.061% of 220,000 active; in the data active means inhibition above about 25%
KCC2 secondary – confirmation of human KCC2 transport modulators; shares compounds with KCC2 mod; HEK293-KCC2, thallium flux, FluoZin2 fluorescence; stronger effect = higher value; normalised thallium flux (F/F0 slope) at 10 µM; 15% of 3,700 active; AID 1713;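 active means thallium flux slope above the same plate's solvent-only control mean plus 3 SD; inconclusive means the two replicate wells disagree; inactive means no significant difference from solvent-only control wells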
KCC2 bumet counter – thallium flux persisting under bumetanide in KCC2 cells, counter-screen secondary assay; shares compounds with KCC2 mod; HEK293-KCC2 + bumetanide/ouabain, thallium flux FluoZin2; stronger effect = higher value; normalized thallium flux at 10 µM; 49% of 3,700 active; AID 1714;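 active means thallium entry rate above the same plate's blocked-transporter control wells by more than 3 SD; inconclusive means the two repeat wells disagree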;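 further: raw slope of fluorescence over initial fluorescence between 10 and 20 s after thallium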
KCC2 sec2 – confirmation of human KCC2 transport modulators; shares compounds with KCC2 mod; HEK293-KCC2, thallium flux FluoZin2 fluorescence; actives lie on both sides; F/F0 rise rate, 10–20 s post-thallium; normalized thallium flux at 10 µM; 23% of 3,700 active; AID 1715;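 active means thallium flux slope more than 3 SD above or below the plate's solvent-only control mean, mostly below; inconclusive means the two repeat wells disagreed; inactive means no significant shift from solvent-only controls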
HEK293 Tl flux – acts in parental HEK cells, KCC2 counter-screen. shares compounds with KCC2 mod. HEK293 parental cells, thallium flux FluoZin2, ouabain; baseline-ratio fluorescence slope, 10–20 s after thallium. thallium flux rate (normalised fluorescence) at 10 µM. 46% of 3,700 active. AID 1716;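 active means thallium flux rate significantly above the same plate's solvent-only control wells, beyond their mean plus 3 SD; inconclusive means the two replicate wells gave conflicting results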
KCC2 retest ouab – confirmation of human KCC2 modulators with ouabain | shares compounds with KCC2 mod | raw Tl+ flux slope (below DMSO = inhibition, above = activation) at 10 µM | 48% of 3,700 active | HEK293-KCC2, thallium flux FluoZin2 fluorescence; bidirectional: low = inhibitor, high = activator;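 active means thallium flux slope beyond 3 SD from same-plate DMSO control mean in most replicates, usually higher, sometimes lower; inconclusive means repeat tests gave conflicting results; inactive means no significant difference from controls in most replicates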;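 further: slope of initial-normalized fluorescence between seconds 10 and 20 after thallium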
HEK293 Tl flux2 – acts in parental HEK cells, second KCC2 counter-screen. shares compounds with KCC2 mod. HEK293 parental, thallium flux FluoZin-2 fluorescence slope. thallium flux slope at 10 µM. 33% of 3,700 active. AID 1718;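 active means thallium flux slope above the same plate's solvent-control mean plus 3 SD in both duplicate wells; inconclusive means duplicate wells that disagreed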;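 further: run without ouabain in cells lacking the KCC2 cotransporter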
Of the large screens only hits and unclear results are named; the others gave an inactive call (follow-up assays come after a bar, where shown).

O=C(NC(=S)Nc1cccc([N+](=O)[O-])c1)c1ccco1	KCC2 mod 28 | KCC2 secondary 0.022 | KCC2 bumet counter 0.079 | KCC2 sec2 inconclusive | HEK293 Tl flux inconclusive | KCC2 retest ouab 0.062 | HEK293 Tl flux2 0.025
O=C(NC(=S)Nc1ccccn1)c1cncc(Br)c1	KCC2 mod 6.2 | KCC2 secondary inactive | KCC2 bumet counter 0.017 | KCC2 sec2 inactive | HEK293 Tl flux 0.015 | KCC2 retest ouab inconclusive | HEK293 Tl flux2 0.014
c1ccc2c(CCNc3ncnc4nc[nH]c34)cccc2c1	KCC2 mod -3.21 | KCC2 secondary inactive | KCC2 bumet counter inactive | KCC2 sec2 inactive | HEK293 Tl flux inactive | KCC2 retest ouab 0.0167 | HEK293 Tl flux2 inactive
Cc1ccc(C)c(S(=O)(=O)N2CCC(c3nc4c(nnn4Cc4ccc(F)cc4)c(=O)[nH]3)CC2)c1	KCC2 mod -4.24 | KCC2 secondary inactive | KCC2 bumet counter inactive | KCC2 sec2 inactive | HEK293 Tl flux inactive | KCC2 retest ouab 0.0163 | HEK293 Tl flux2 inactive
CCc1cc2cc(C)cc(C)c2[nH]c1=S	KCC2 mod 124 (no result: NPY-Y2 antag) | KCC2 secondary inactive | KCC2 bumet counter 0.024 | KCC2 sec2 0.11 | HEK293 Tl flux 0.11 | KCC2 retest ouab 0.086 | HEK293 Tl flux2 0.11
CCCCCn1c(N2CCC(Cc3ccccc3)CC2)nc2c1c(=O)[nH]c(=O)n2C	KCC2 mod -5.48 | KCC2 secondary inactive | KCC2 bumet counter inactive | KCC2 sec2 inactive | HEK293 Tl flux inactive | KCC2 retest ouab inactive | HEK293 Tl flux2 inactive
COc1cc2[nH]c(=S)n(C3CCCC3)c(=O)c2cc1OC	KCC2 mod 24 | KCC2 secondary inconclusive | KCC2 bumet counter 0.043 | KCC2 sec2 inactive | HEK293 Tl flux 0.017 | KCC2 retest ouab 0.038 | HEK293 Tl flux2 0.01
CCOC(=O)N1CCN(C(=O)CCCn2c(=S)[nH]c3ccccc3c2=O)CC1	none
Cc1ccc(S(=O)(=O)NCc2ccc(C(=O)N3CCN(Cc4ccccc4)CC3)cc2)cc1	KCC2 mod -2.6 | KCC2 secondary inactive | KCC2 bumet counter inconclusive | KCC2 sec2 0.027 | HEK293 Tl flux inactive | KCC2 retest ouab inconclusive | HEK293 Tl flux2 inactive
CCOc1ccc2nc(C)cc(Nc3cccc([N+](=O)[O-])c3)c2c1	none
O=C(CCCn1c(=O)[nH]c2cc(Cl)ccc2c1=O)NCC1CCCO1 (stereo unspecified)	KCC2 mod 8.55 | KCC2 secondary inactive | KCC2 bumet counter inactive | KCC2 sec2 inactive | HEK293 Tl flux inactive | KCC2 retest ouab inactive | HEK293 Tl flux2 inconclusive
O=C(/C=N/O)Nc1ccc2sc3ccccc3c2c1	none (no result: NPY Y1 blocker, NPY-Y2 antag)
Fc1ccc(OCc2nc(-c3ccc(Br)o3)no2)c(F)c1	none (no result: KCC2 mod) | KCC2 secondary inactive | KCC2 bumet counter inactive | KCC2 sec2 inactive | HEK293 Tl flux inactive | KCC2 retest ouab 0.015 | HEK293 Tl flux2 inactive
O=C(c1ccc(Cl)c(S(=O)(=O)N2CCOCC2)c1)N1CCN(Cc2ccccc2)CC1	none
CCOC(=O)N1CCN(C(=O)c2cc(C)no2)CC1	KCC2 mod -3.91 (no result: NPY Y1 blocker, NPY-Y2 PAM-ag, NPY1 pot ag, NPY-Y2 antag) | KCC2 secondary inactive | KCC2 bumet counter inactive | KCC2 sec2 inactive | HEK293 Tl flux inactive | KCC2 retest ouab inactive | HEK293 Tl flux2 inactive
O=C(CSc1ccc(-c2ccncc2)nn1)N1CCN(c2ccccc2)CC1	none (no result: NPY-Y2 antag)
CC(C)Oc1cccc(C(=O)C2CCCN(Cc3cnc(N4CCOCC4)s3)C2)c1 (stereo unspecified)	none (no result: NPY-Y2 antag)
CC(=O)c1sc(-c2ccc(F)cc2)cc1NS(=O)(=O)c1ccc(C)cc1	KCC2 mod 10 (no result: NPY Y1 blocker, NPY-Y2 antag) | KCC2 secondary inactive | KCC2 bumet counter inactive | KCC2 sec2 inactive | HEK293 Tl flux inactive | KCC2 retest ouab inactive | HEK293 Tl flux2 inactive
O=C(NCc1ccc2c(c1)OCO2)c1ccc(COc2cc(Cl)ccc2Cl)o1	KCC2 mod -5.7 | KCC2 secondary inactive | KCC2 bumet counter inactive | KCC2 sec2 0.023 | HEK293 Tl flux inactive | KCC2 retest ouab 0.015 | HEK293 Tl flux2 inactive
CCOc1ccc(CCNC(=O)C2CCC(=O)N2CCc2ccccc2)cc1OCC (stereo unspecified)	none (no result: KCC2 mod) | KCC2 secondary inactive | KCC2 bumet counter inactive | KCC2 sec2 inactive | HEK293 Tl flux inactive | KCC2 retest ouab inactive | HEK293 Tl flux2 inactive
O=C(c1ccc(S(=O)(=O)N2CCc3ccccc3C2)cc1)N1CCCCC1	none (no result: NPY-Y2 antag)
O=C(NCC1CCCN(C(=O)c2cscn2)C1)c1ccc(-c2ccccc2)cc1 (stereo unspecified)	KCC2 mod -5.3 (no result: NPY-Y2 antag) | KCC2 secondary inactive | KCC2 bumet counter inactive | KCC2 sec2 0.021 | HEK293 Tl flux inconclusive | KCC2 retest ouab 0.012 | HEK293 Tl flux2 inactive
CCOc1ccc(Nc2nc3ccccc3c(=O)s2)cc1	none (no result: NPY Y1 blocker, NPY-Y2 antag)
COc1cc(OC)c(C2=NOC(C(=O)NCCc3ccccc3)C2)cc1Cl (stereo unspecified)	none (no result: KCC2 mod) | KCC2 secondary inactive | KCC2 bumet counter inactive | KCC2 sec2 0.0259 | HEK293 Tl flux inactive | KCC2 retest ouab inconclusive | HEK293 Tl flux2 inactive
OC1CCN(Cc2cccc(Oc3ccccc3)c2)CC1	none
O=C(Nc1ccccc1OC(F)F)c1oc2ccccc2c1COc1ccccc1	none
CCN(CC)CCn1c(=S)[nH]c2ccc(Br)cc2c1=O	KCC2 mod 17.4 (no result: NPY-Y2 antag) | KCC2 secondary inactive | KCC2 bumet counter 0.0171 | KCC2 sec2 inactive | HEK293 Tl flux 0.0112 | KCC2 retest ouab inactive | HEK293 Tl flux2 inconclusive
S=c1[nH]nc(C2CCCCC2)n1/N=C/C=C/c1ccccc1	KCC2 mod 7.74 | KCC2 secondary inactive | KCC2 bumet counter 0.0369 | KCC2 sec2 0.0459 | HEK293 Tl flux 0.0337 | KCC2 retest ouab 0.0318 | HEK293 Tl flux2 0.0309

Screens: PubChem, several laboratories
